We go through 1 compound from ChEMBL document CHEMBL1137090, “Heterocyclic bis-cations as starting hits for design of inhibitors of the bifunctional enzyme histidine-containing protein kinase/phosphatase from Bacillus subtilis” (J Med Chem, 2004).

Test [1] addresses T1, HPr kinase/phosphorylase (Bacillus subtilis (strain 168), UniProt O34483).
T1 sequence (O34483 whole entry): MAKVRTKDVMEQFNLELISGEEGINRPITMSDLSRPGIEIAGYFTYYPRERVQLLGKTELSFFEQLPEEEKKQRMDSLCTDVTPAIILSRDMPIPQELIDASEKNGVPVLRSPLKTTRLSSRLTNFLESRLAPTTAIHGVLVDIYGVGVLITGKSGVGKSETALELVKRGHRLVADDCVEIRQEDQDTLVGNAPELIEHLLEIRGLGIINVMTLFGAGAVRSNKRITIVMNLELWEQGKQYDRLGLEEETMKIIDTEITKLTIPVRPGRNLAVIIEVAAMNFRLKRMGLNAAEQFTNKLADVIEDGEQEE
As to the kind of experiment: Inhibition of histidine containing protein in phosphatase assay. In short, it runs like this:
(§1)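 Substrates HPr(His)6 or Crh(His)6 (8 µM final) are first fully phosphorylated by HPrK/P with [γ-32P]ATP and FBP, pH 8, 37 °C. Inhibitor, 13 serial concentrations premixed with inorganic phosphate (K2HPO4/KH2PO4, pH 8.0, 1 mM final), then added and incubated 2 h at 37 °C. Precipitating top concentrations excluded. Read-out by P81/scintillation; mean of n = 3; EC50 and Hill coefficient by nonlinear regression.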

The target of test [2] is T1, HPr kinase/phosphorylase. Put plainly: Inhibition of histidine containing protein in kinase assay with ADP. In short, it runs like this:
(§2)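 Kinase reaction, 37 °C 10 min: 100 nM HPrK/P(Trx-His6-S-tag), 10 µM HPr(His)6 or Crh(His)6, 0.5 mM [γ-32P]ATP, 2 mM FBP, 0.1% BSA, pH 8 Tris. ADP given alone or combined with inhibitor at a fixed concentration ratio; ≥13 conditions in triplicate. Phosphate retained on P81 paper is counted. EC50 and Hill coefficient fitted by nonlinear regression.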

The target in test [3] is HPr kinase/phosphorylase (Bacillus subtilis) (UniProt O34483). Put plainly: Effective concentration for inhibition of HPr kinase/phosphorylase in kinase assay.
Test [4] is described as follows: Effective concentration for inhibition of […] in phosphatase assay. The arrangement: species or system Bacillus subtilis. In a few lines: as §1
A short description of test [5]: Hill slope for the compound was measured for inhibition of histidine containing protein kinase assay along with ADP. In a few lines: as §2
Test [6] is described as follows: Hill slope for the compound was measured for inhibition of Crh kinase assay along with ADP.
Test [7] in a line: Effective concentration for inhibition of […] in kinase assay along with ADP. The arrangement: species or system Bacillus subtilis. In short, it runs like this: as §2
The target of test [8] is T1, HPr kinase/phosphorylase. As to the kind of experiment: Inhibition of histidine containing protein in kinase assay. In short, it runs like this:
(§3)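 B. subtilis HPrK/P(Trx-His6-S-tag) kinase, 100 nM, added last to start the reaction with 10 µM HPr(His)6 or Crh(His)6, 0.5 mM [γ-32P]ATP, 5 mM MgCl2, 2 mM FBP, 0.1% BSA, 50 mM Tris pH 8, 10% DMSO; 37 °C, 10 min. Read-out is P81 paper capture, H3PO4 washes and scintillation counting. Thirteen serial inhibitor concentrations, typically in triplicate; EC50 and Hill coefficient from nonlinear regression.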

A short description of test [9]: Combined index for the compound to that of ADP in kinase assay against histidine containing protein. In a few lines:
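B. subtilis HPrK/P(Trx-His6-S-tag), 100 nM, phosphorylating 10 µM HPr(His)6 or Crh(His)6; [γ-32P]ATP 0.5 mM, 50 mM Tris pH 8, 5 mM MgCl2, 2 mM FBP, 0.1% BSA, 37 °C, 10 min. Inhibitor and ADP co-varied at a constant ratio set by their separate EC50s; ≥13 conditions in triplicate. Chou-Talalay combination index computed at EC50.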

A short description of test [10]: Hill slope for the compound was measured for inhibition of histidine containing protein kinase assay. In short, it runs like this: as §3
Test [11] can be described thus: Hill slope for the compound was measured for inhibition of Crh kinase assay.
Test [12] can be described thus: Combined index for the compound to that of ADP in kinase assay against Crh.
Test [13] in a line: Hill slope for the compound was measured for inhibition of histidine containing protein phosphatase assay. In short, it runs like this:
as §1

Test [14] can be described thus: Hill slope for the compound was measured for inhibition of Crh phosphatase assay.

As usually defined, the EC50 is the concentration that produces a half-maximal response. A higher EC50 goes with lower potency in that assay. Turning to `Nc1n(Cc2ccccc2)c2ccccc2[n+]1CCCCCCCCCCCC[n+]1c(N)n(Cc2ccccc2)c2ccccc21.Nc1ncnc2c1ncn2[C@@H]1O[C@H](COP(=O)(O)OP(=O)(O)O)[C@@H](O)[C@H]1O`, the EC50 in test [1] is 16 µM; in [2] it was 5.2 µM; in test [3] it was 21 µM; in test [4], 14 µM; in test [7], 12 µM; in test [8], 10 µM. The Activity in test [5] came out at 2.2; in test [6], 2.3; in test [10], 1.8; in [11] it was 2.4; in [13], 2.1; in test [14], 1.7. Further, the CI in test [9] was 1; in test [12], 1.1.
